Laboratory results taken from ChEMBL document CHEMBL4834433, “Calcitonin gene-related peptide (CGRP) receptor antagonists: Heterocyclic modification of a novel azepinone lead” (Bioorg Med Chem Lett, 2021).
≈ marks a conversion by molar mass, not a printed value.

How the values were obtained:
[1] = target: Cytochrome P450 3A4 (Homo sapiens, UniProt P08684); assay: Time dependent inhibition of CYP3A4 (unknown origin) measured after 30 mins; assay type: ADME
[2] = target: T1, Calcitonin gene-related peptide type 1 receptor (Homo sapiens, UniProt O60894+Q16602); assay: Displacement of [125I]CGRP from human CGRP receptor in human SK-N-MC cells measured after 2 hrs by scintillation counting analysis; assay type: cell-based
[3] = Microsomal stability in monkey microsomes assessed as parent compound remaining at […] measured after 10 mins; assay type: ADME, Macaca mulatta, Liver, Microsome; conditions: rhesus monkey, read-out: Stabilty
[4] = Microsomal stability in human liver microsomes assessed as parent compound remaining at […] measured after 10 mins; assay type: ADME; conditions: read-out: Stabilty
[5] = Microsomal stability in rat microsomes assessed as parent compound remaining at […] measured after 10 mins; assay type: ADME, Microsome; conditions: read-out: Stabilty
[6] = Permeability form apical to basolateral side in human Caco2 cells; assay type: ADME, cell-based; conditions: Caco-2, read-out: permeability
[7] = Total plasma concentration in human CGRPalpha-induced migraine marmoset model at 3 mg/kg, sc measured after 15 to 105 mins; assay type: ADME, organism-based, Callithrix jacchus; conditions: in vivo, time 15-105 min
In short: (§1)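 In anesthetized marmosets given the antagonist sc at 0 min and iv hαCGRP (10 µg/kg) at −30, +15, +60 and +105 min, total plasma levels were taken at the 15, 60 and 105 min postdose test times.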

[8] = tested on: Callithrix jacchus; assay: Antimigraine activity in human CGRPalpha-induced migraine marmoset model assessed as reduction in facial blood flow at 7 mg/kg, sc administered 30 mins after CGRPalpha stimulation measured after 15 mins by laser doppler method relative to control; assay type: functional; set-up: scale not given: the % may be the effect or the level left; conditions: 0.25 h
In short: (§2)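 Marmosets were anesthetized. Facial blood flow was raised by iv hαCGRP (10 µg/kg) given at −30, +15, +60 and +105 min relative to sc antagonist dosing at 0 min. Blood flow was read by laser Doppler flowmetry. Inhibition of the CGRP-induced increase was expressed against the predose vehicle control response at −30 min.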

[9] = Fraction unbound in plasma of human CGRPalpha-induced migraine marmoset model at 7 mg/kg, sc measured after 15 to 105 mins; assay type: ADME, organism-based, Callithrix jacchus; conditions: time 15-105 min
[10] = Cmax in rat at 10 mg/kg, po; assay type: ADME, organism-based; set-up: route oral, dose 10 mg/kg; conditions: in vivo
In short: (§3)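 Rats received a single 10 mg/kg oral dose in 80% PEG400/10% DMAC/10% Tween 80.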

[11] = Permeability of compound at pH 7.4 by PAMPA assay; assay type: ADME; conditions: read-out: permeability
[12] = Total plasma concentration in human CGRPalpha-induced migraine marmoset model at 7 mg/kg, sc measured after 15 to 105 mins; assay type: ADME, organism-based, Callithrix jacchus; conditions: in vivo, time 15-105 min; in short: as §1
[13] = target: T1, Calcitonin gene-related peptide type 1 receptor; assay: Antagonist activity against human CGRP receptor in human SK-N-MC cells assessed as inhibition of CGRP-stimulated cAMP production; assay type: functional, cell-based
[14] = Oral bioavailability in rat at 10 mg/kg; assay type: ADME, organism-based; conditions: in vivo; in short: as §3
[15] = tested on: Callithrix jacchus; assay: Antimigraine activity in human CGRPalpha-induced migraine marmoset model assessed as reduction in facial blood flow at 7 mg/kg, sc administered 30 mins after CGRPalpha stimulation measured after 105 mins by laser doppler method relative to control; assay type: functional; set-up: scale not given: the % may be the effect or the level left; conditions: 1.75 h; in short: as §2
[16] = Permeability form basolateral to apical side in human Caco2 cells; assay type: ADME, cell-based; conditions: Caco-2, read-out: permeability
[17] = tested on: Callithrix jacchus; assay: Antimigraine activity in human CGRPalpha-induced migraine marmoset model assessed as reduction in facial blood flow at 3 mg/kg, sc administered 30 mins after CGRPalpha stimulation measured after 15 to 105 mins by laser doppler method relative to control; assay type: functional; set-up: scale not given: the % may be the effect or the level left; conditions: time 15-105 min; in short: as §2
[18] = Cmax in Cynomolgus monkey at 10 mg/kg, po; assay type: ADME, organism-based, Macaca fascicularis; set-up: route oral, dose 10 mg/kg; conditions: in vivo
[19] = tested on: Callithrix jacchus; assay: Antimigraine activity in human CGRPalpha-induced migraine marmoset model assessed as reduction in facial blood flow at 7 mg/kg, sc administered 30 mins after CGRPalpha stimulation measured after 60 mins by laser doppler method relative to control; assay type: functional; set-up: scale not given: the % may be the effect or the level left; conditions: 1 h; in short: as §2
[20] = Solubility in phosphate buffer at pH 7 using amorphous form of sample; assay type: physicochemical
In short: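 Solubility of the amorphous solid was measured in 50 mM phosphate buffer, pH 7.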

[21] = Permeability of compound at pH 5.5 by PAMPA assay; assay type: ADME; conditions: read-out: permeability
[22] = tested on: Callithrix jacchus; assay: Antimigraine activity in human CGRPalpha-induced migraine marmoset model assessed as reduction in facial blood flow at 7 mg/kg, sc administered 30 mins after CGRPalpha stimulation measured after 15 to 105 mins by laser doppler method relative to control; assay type: functional; set-up: scale not given: the % may be the effect or the level left; conditions: time 15-105 min; in short: as §2

T1 sequence (Q16602 whole entry, one chain of several): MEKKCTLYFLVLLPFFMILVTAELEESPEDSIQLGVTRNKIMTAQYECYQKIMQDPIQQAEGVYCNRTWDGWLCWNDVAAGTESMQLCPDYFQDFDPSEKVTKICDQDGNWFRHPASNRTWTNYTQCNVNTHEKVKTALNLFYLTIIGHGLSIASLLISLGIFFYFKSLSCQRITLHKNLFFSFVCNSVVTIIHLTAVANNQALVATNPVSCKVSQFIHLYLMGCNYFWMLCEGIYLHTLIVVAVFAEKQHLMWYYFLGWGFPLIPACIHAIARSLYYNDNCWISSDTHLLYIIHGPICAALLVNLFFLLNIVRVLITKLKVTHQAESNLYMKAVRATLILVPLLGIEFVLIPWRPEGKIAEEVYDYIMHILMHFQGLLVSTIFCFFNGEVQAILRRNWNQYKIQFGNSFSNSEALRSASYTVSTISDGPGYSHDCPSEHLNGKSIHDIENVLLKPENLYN
Sequence of Cytochrome P450 3A4 (P08684 whole entry): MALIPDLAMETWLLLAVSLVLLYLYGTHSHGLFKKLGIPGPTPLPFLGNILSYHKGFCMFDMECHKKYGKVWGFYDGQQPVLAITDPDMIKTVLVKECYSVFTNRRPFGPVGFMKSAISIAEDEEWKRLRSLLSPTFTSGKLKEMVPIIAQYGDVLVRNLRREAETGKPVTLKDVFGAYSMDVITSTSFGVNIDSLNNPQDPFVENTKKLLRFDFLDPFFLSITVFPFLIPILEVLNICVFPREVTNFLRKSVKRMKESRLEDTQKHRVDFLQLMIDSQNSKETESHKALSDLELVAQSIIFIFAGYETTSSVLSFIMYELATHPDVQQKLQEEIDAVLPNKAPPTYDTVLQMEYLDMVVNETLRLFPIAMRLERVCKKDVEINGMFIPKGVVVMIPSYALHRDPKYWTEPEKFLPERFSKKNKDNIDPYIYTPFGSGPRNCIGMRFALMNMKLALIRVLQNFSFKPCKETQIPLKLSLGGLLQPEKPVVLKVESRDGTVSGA

| Ki [2] | remaining at 10 min [3] | remaining at 10 min [4] | remaining at 10 min [5] | Cmax [10] | Compound | also measured |
| --- | --- | --- | --- | --- | --- | --- |
| 0.015 nM | 75% | 36% | 35% | 96 nM | Cn1c(=O)[nH]c2c(Cl)cc3c(c21)CN(CC(F)(F)F)C(=O)[C@H](CC(=O)N1CCC(N2CCc4ccccc4NC2=O)CC1)C3 | IC50 [1]: 8100 nM; Papp A→B [6]: < 1.5 ×10⁻⁶ cm/s; concentration [7]: 40 nM; Activity [8]: 57%; fraction unbound [9]: 0.023; Papp [11]: 19.2 ×10⁻⁶ cm/s; concentration [12]: 170 nM; IC50 [13]: 0.06 nM; bioavailability [14]: 1%; Activity [15]: 85%; Papp B→A [16]: 19.6 ×10⁻⁶ cm/s; Activity [17]: 79%; Cmax [18]: 35 nM; Activity [19]: 87%; solubility [20]: < 1 µg/mL |
| 0.13 nM | 28% | 91% | 82% | 4 nM | O=C(C[C@@H]1Cc2cc(Cl)c3c(c2CN(CC(F)(F)F)C1=O)C(F)(F)C(=O)N3)N1CCC(n2c(=O)[nH]c3ncccc32)CC1 | IC50 [1]: > 40000 nM; Papp A→B [6]: < 1.5 ×10⁻⁶ cm/s; Activity [8]: 47%; fraction unbound [9]: 0.054; Papp [11]: 8.7 ×10⁻⁶ cm/s; concentration [12]: 140 nM; Activity [15]: 56%; Papp B→A [16]: 25.7 ×10⁻⁶ cm/s; Papp [21]: 9.9 ×10⁻⁶ cm/s; Activity [19]: 48%; solubility [20]: 15 µg/mL (≈ 23.9 µM) |
| 0.44 nM | 64% | 62% | 90% |  | O=C(C[C@@H]1Cc2cc(Cl)c3[nH]nnc3c2CN(CC(F)(F)F)C1=O)N1CCC(n2c(=O)[nH]c3ncccc32)CC1 |  |
| 0.06 nM | 7% | 40% | 40% |  | N#Cc1c[nH]c2c(Cl)cc3c(c12)CN(CC(F)(F)F)C(=O)[C@H](CC(=O)N1CCC(n2c(=O)[nH]c4ncccc42)CC1)C3 |  |
| 0.12 nM | 63% | 49% | 64% | 36 nM | O=C(C[C@@H]1Cc2cc(Cl)c3[nH]c(=O)oc3c2CN(CC(F)(F)F)C1=O)N1CCC(n2c(=O)[nH]c3ncccc32)CC1 |  |
| 0.069 nM | 8.1% | 22% | 35% | 480 nM | O=C(C[C@@H]1Cc2cc(Cl)c3c(c2CN(CC(F)(F)F)C1=O)C(F)(F)C(=O)N3)N1CCC(N2CCc3ccccc3NC2=O)CC1 |  |
| 0.043 nM | 100% | 73% | 56% | 11 nM | Cn1c(=O)[nH]c2c(Cl)cc3c(c21)CN(CC(F)(F)F)C(=O)[C@H](CC(=O)N1CCC(N2CCc4ncccc4NC2=O)CC1)C3 |  |
| 0.026 nM | 41% | 90% | 90% | 3 nM | O=C(C[C@@H]1Cc2cc(Cl)c3[nH]c(=O)n(CC(F)(F)F)c3c2CN(CC(F)(F)F)C1=O)N1CCC(n2c(=O)[nH]c3ncccc32)CC1 | Papp A→B [6]: < 1.5 ×10⁻⁶ cm/s; Papp [11]: 2.3 ×10⁻⁶ cm/s; Papp B→A [16]: 16.5 ×10⁻⁶ cm/s; Papp [21]: 2.8 ×10⁻⁶ cm/s; solubility [20]: < 1 µg/mL |
| 0.4 nM | 70% | 80% | 80% |  | NC(=O)c1c[nH]c2c(Cl)cc3c(c12)CN(CC(F)(F)F)C(=O)[C@H](CC(=O)N1CCC(n2c(=O)[nH]c4ncccc42)CC1)C3 |  |

The next lines start with the compound.

| Compound | Ki [2] | remaining at 10 min [3] | remaining at 10 min [4] | remaining at 10 min [5] | Cmax [10] | also measured |
| --- | --- | --- | --- | --- | --- | --- |
| O=C(C[C@@H]1Cc2cc(Cl)c3[nH]ncc3c2CN(CC(F)(F)F)C1=O)N1CCC(N2CCc3ccccc3NC2=O)CC1 | 0.046 nM |  |  |  |  | IC50 [1]: 100 nM |
| O=C(C[C@@H]1Cc2cc(Cl)c3[nH]cnc3c2CN(CC(F)(F)F)C1=O)N1CCC(N2CCc3ccccc3NC2=O)CC1 | 0.17 nM | 24% | 26% | 7% |  |  |
| O=C(C[C@@H]1Cc2cc(Cl)c3[nH]c(=O)[nH]c3c2CN(CC(F)(F)F)C1=O)N1CCC(N2CCc3ccccc3NC2=O)CC1 | 0.019 nM | 71% | 60% | 41% | 3 nM |  |
| O=C(C[C@@H]1Cc2cc(Cl)c3[nH]c(=O)n(CC(F)(F)F)c3c2CN(CC(F)(F)F)C1=O)N1CCC(N2CCc3ccccc3NC2=O)CC1 | 0.02 nM | 87% | 58% | 54% | 270 nM | IC50 [1]: 8400 nM; Papp A→B [6]: < 1.5 ×10⁻⁶ cm/s; Activity [8]: 26%; fraction unbound [9]: 0.009; concentration [12]: 80 nM; IC50 [13]: 0.12 nM; Activity [15]: 84%; Papp B→A [16]: 2.4 ×10⁻⁶ cm/s; Cmax [18]: 87 nM; Papp [21]: 51.3 ×10⁻⁶ cm/s; Activity [19]: 65%; solubility [20]: < 1 µg/mL |
| CCn1c(=O)[nH]c2c(Cl)cc3c(c21)CN(CC(F)(F)F)C(=O)[C@H](CC(=O)N1CCC(N2CCc4ccccc4NC2=O)CC1)C3 | 0.014 nM | 59% | 44% | 22% | 230 nM | Activity [22]: 67%; IC50 [13]: 0.09 nM; Cmax [18]: 230 nM |
| O=C(C[C@@H]1Cc2cc(Cl)c3[nH]ccc3c2CN(CC(F)(F)F)C1=O)N1CCC(N2CCc3ccccc3NC2=O)CC1 | 0.85 nM | 1.6% | 0.9% | 0.8% |  |  |
| N#Cc1c[nH]c2c(Cl)cc3c(c12)CN(CC(F)(F)F)C(=O)[C@H](CC(=O)N1CCC(N2CCc4ccccc4NC2=O)CC1)C3 | 0.06 nM | 26% | 38% | 11% |  |  |
